High-throughput results deposited in PubChem by Broad Institute.
PGC1a acetyl up – compounds raising PGC1a acetylation signal, primary screen, PGC1a modulator project, cell-based, U2OS, AlphaScreen, signal-increasing mode; activation, % at 15.6 µM; 350,000 tested, 0.21% active; overnight;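 active means every replicate reaching activation of at least 50%, whatever the mean replicate activation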;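 further: hits raise the AlphaScreen acetylation signal above neutral controls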
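Incubation: overnight compound treatment, 37 °C. System: U2OS cells transduced with flag-tagged PGC1a and GCN5 acetyltransferase. Detection: AlphaScreen lysate read. Compound: single-point compound dosing.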
* = called active by the depositor. A selection follows.

SMILES | PGC1a acetyl up
O=C(O)c1cc(-c2ccc3c(c2)OCO3)nc2ccccc12 | 93*
O=C(CN1C(=O)C2CC=CCC2C1=O)Nc1nccs1 (stereo unspecified) | -50
Cc1[nH]c2ccc(C(C)C)cc2c1CC(=O)O | -76
CN=C1c2cc3cc(OC)ccc3n2CCN1Cc1ccccc1 | 83*
Cc1cc(=O)n2[nH]c(=O)c(N=Nc3ccccc3)c2[nH]1 | -44
Nc1nn(-c2ccccc2)nc1C(=O)OCc1ccccc1 | -72
CCOc1ccccc1CNC(=O)c1cc2oc3ccccc3c2n1C | 88*
C=CCNc1nc(Cl)nc(NCc2ccco2)n1 | -42
Fc1ccc(CO/N=C/C2=C(Cl)c3ccccc3CC2)cc1 | -79
Clc1ccc2nc(COc3ccccc3)[nH]c2c1 | 89*
OC[C@@H]1[C@H](c2ccc(C#CC3CCCC3)cc2)[C@H]2CN(CCC(F)(F)F)CCCCN12 | -81
O=C(COC(=O)c1ccccc1C(=O)c1ccc(Cl)c([N+](=O)[O-])c1)NC1CC1 | 94*
CC(=O)c1ccc(Nc2cc(C)nc3ccc(C)cc23)cc1 | -40
Cc1cc(NS(=O)(=O)c2ccc(NC(=O)COc3c(C)cc(Br)cc3C)cc2)no1 | -85
CCCN(C)C[C@@H]1Oc2cc(C#C[C@H](C)O)ccc2S(=O)(=O)N([C@H](C)CO)C[C@@H]1C | -50
Cc1cccc(NC(=O)CCC(=O)N/N=C/c2ccc(O)cc2O)c1 | 51*
CCOc1ccc(NS(=O)(=O)c2ccc3c(c2)oc(=O)n3C)cc1 | -46
O=C(Nc1cccc(F)c1)N1CC(=O)N2[C@@H](CO)[C@@H](c3ccc(C#Cc4cccnc4)cc3)[C@@H]2C1 | -41
C=CCc1ccc(OCCCCNC(C)CC)c(OC)c1 (stereo unspecified) | -26
Cc1cc(S(=O)(=O)NC(C)C)ccc1OCC(=O)Nc1ccc2c(c1)OCCO2 | -110
O=C(NCc1cccnc1)/C(=C/c1ccc(-c2ccc(Cl)cc2)o1)S(=O)(=O)c1ccccc1 | 360*
CCNc1nc(Oc2ccc(C#N)cc2)cc(C(F)(F)F)n1 | -42
Cc1ccc(NC(=O)c2c(C)nn(-c3ccccc3)c2Cl)c(C)c1 | -41
C/C(=N\N1CCN(c2ccccc2)CC1)c1ccccc1O | -40
C=CCn1c(SCC(=O)NC(=O)NCc2ccco2)nc2sc(CC)cc2c1=O | 57*
SMILES | PGC1a acetyl up
O=C(Nc1ccccc1)c1nnsc1S(=O)c1ccc(Cl)cc1 (stereo unspecified) | 125*
Cc1ccc(NC(=O)CC2=NC(=O)C(CC(=O)Nc3ccccc3F)S2)cc1 (stereo unspecified) | -50
O=C(Nc1nc2ccsc2c(=O)s1)C1CCC1 | -65
CC(=O)c1cccc(-n2nnnc2SCC(=O)NNC(=O)C(C)C)c1 | -85
O=C1CC2CS(=O)(=O)CC2N1c1ccc(Cl)cc1Cl (stereo unspecified) | -56
C[C@H](CO)N1C[C@H](C)[C@@H](CN(C)CC2CCOCC2)Oc2ncc(Br)cc2C1=O | -89
CC/C(CC(C)(C)c1ccccc1)=N\O | 56*
Cc1ccc(-n2c(SCC(N)=O)nnc2-c2ccc(S(=O)(=O)N3CCCCC3)cc2)c(C)c1 | 63*
CCOC(=O)COc1ccc(/C=C/[N+](=O)[O-])c(OCC(=O)OCC)c1 | 77*
CC(CCC(=O)O)C1CCC2C3CCC4CC(O)CCC4(C)C3CC(O)C12C (stereo unspecified) | -49
CN(C)CCNc1oc(COc2ccc(-c3ccccc3)cc2)nc1C#N | -58
C[C@H]1CN([C@@H](C)CO)C(=O)CCCn2cc(nn2)CO[C@H]1CN(C)S(=O)(=O)c1ccc(Cl)cc1 | -49
CC(C)NC(=O)N(C)C[C@H]1OCCCC[C@@H](C)Oc2ccc(NC(=O)CCCN(C)C)cc2C(=O)N([C@@H](C)CO)C[C@@H]1C | -51
Cn1c(SCc2ccon2)nc2ccccc2c1=O | -49
CCOC(=O)c1c2c(n(C)c1C)C(=O)C(=O)c1ccc(Br)cc1-2 | 83*
COCCCNC(=O)c1ccc(Cn2c(=O)c3ccccc3n(Cc3ccccc3C)c2=O)cc1 | -52
C=C1C(=O)C=C[C@]2(C)C[C@@H]3OC(=O)[C@](C)(O)[C@H]3C[C@@H]12 | 178*
O=S(=O)(Nc1ccccn1)c1ccc(-n2cccn2)cc1 | -46
CCOC(=O)c1nc(S(C)(=O)=O)ncc1Cl | 132*
CN(C)c1ccc(/C=N/N(CCC#N)C2=NS(=O)(=O)c3ccccc32)cc1 | -52
CCOC(=O)c1[nH]c(C)c(C(=O)Nc2cc(Cl)ccc2C)c1C | 78*
C[C@H]1CN([C@@H](C)CO)C(=O)c2cc(C#CC(C)(C)O)cnc2O[C@@H]1CN(C)C(=O)C1CCC1 | -101
COc1ccc(Nc2ccnc3ccccc23)cc1 | -51
